N-glyco inh = blocks N-linked glycosylation in D54 reporter cells; D54 ERlucT glycosylation luciferase reporter, 24 h; percent of 100 nM tunicamycin response; reporter increase, % at 12.5 µM; 0.23% of 360,000 active; AID 588692;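 active = mean luciferase reporter signal, scaled so untreated is 0 and the glycosylation-blocking control 100, at or above a set limit in every replicate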;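 note: luciferase carries N-glycosylation sites so blocking glycosylation raises the light; 0% = median of neutral control wells and 100% = median of 100 nM tunicamycin wells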
Vif imaging = blocks HIV Vif function. HEK293T cells, Vif self-association by quenched fluorescence, imaging, 24 h. inhibition, % at 7.49 µM. 0.35% of 340,000 active. AID 602346; in the data active = inhibition above about 50%, passing the limit was not always enough
CAL PDZ FP-1 = human CAL PDZ-peptide interaction inhibition; 0.02% of 330,000 active; purified CAL PDZ, TMR-peptide fluorescence polarization, 1 h; inhibition, % at 20 µM; Q9HD26; AID 504414;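 active = highest replicate inhibition of at least 40%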;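 note: plate controls were DMSO neutral control wells for no effect and unlabeled competitor peptide control wells for full effect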
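Assay system – tagged CAL PDZ protein CerCALP, purified · Timing – 1 h at RT · Compound – single point, 20 µM · Measured by – fluorescence polarization from S- and P-plane intensities, G-factor corrected · Evaluation – inhibition from polarization loss · Probe or stimulus – TMR reporter peptide T*-PRC34 · Buffer or medium – pH 7.4 phosphate-saline buffer, reducing agent, detergent, IgG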
PvdQ acylase = P. aeruginosa PvdQ acylase inhibition; purified PvdQ acylase, fluorescence plate reader; inhibition, % at 10 µM; 0.063% of 340,000 active; AID 488965; in the data active = inhibition above about 30%, passing the limit was not always enough;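 note: 0% = vehicle neutral wells and 100% = reference inhibitor wells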
CDK5 inh = CDK5/p35 (human) kinase inhibition; Q00535+Q15078; Recombinant CDK5/p35, ADP-Glo luminescence, 60 min; inhibition, % at 10 µM; 0.01% of 330,000 active; AID 488839;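 active = highest replicate inhibition of at least 50% and at least 75% of replicates reaching 50%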;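 note: plate controls were DMSO neutral control for no effect and GW8510 at 10 µM for full effect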
Target sequence (Q00535 whole entry, looked up): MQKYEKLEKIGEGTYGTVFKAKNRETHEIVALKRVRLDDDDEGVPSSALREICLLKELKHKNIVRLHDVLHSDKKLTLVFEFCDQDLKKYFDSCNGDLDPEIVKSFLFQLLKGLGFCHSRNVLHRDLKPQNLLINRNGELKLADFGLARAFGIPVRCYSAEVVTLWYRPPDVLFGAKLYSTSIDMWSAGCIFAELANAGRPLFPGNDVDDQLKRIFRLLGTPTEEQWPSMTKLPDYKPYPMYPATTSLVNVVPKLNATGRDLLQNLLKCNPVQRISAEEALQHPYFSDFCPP
Target sequence (Q15078 whole entry, looked up): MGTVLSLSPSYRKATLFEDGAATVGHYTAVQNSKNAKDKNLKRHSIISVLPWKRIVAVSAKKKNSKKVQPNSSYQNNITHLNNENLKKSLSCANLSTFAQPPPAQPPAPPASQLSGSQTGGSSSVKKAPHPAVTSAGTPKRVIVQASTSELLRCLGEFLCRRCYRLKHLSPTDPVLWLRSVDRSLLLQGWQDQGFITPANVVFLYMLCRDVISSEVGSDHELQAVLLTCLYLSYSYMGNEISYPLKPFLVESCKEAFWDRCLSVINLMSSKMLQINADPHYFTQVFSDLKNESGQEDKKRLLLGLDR
CAL PDZ FP-2 = blocks peptide binding to the human CAL PDZ domain. Q9HD26. purified CAL PDZ, TMR-peptide fluorescence polarization, 1 h. inhibition, % at 24.9 µM. 0.92% of 300,000 active. AID 602252;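 active = mean inhibition of at least 30% with at least half of replicates also reaching 30%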;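 note: 0% = DMSO neutral control and 100% = excess unlabeled competitor peptide PRC23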
The depositor's hits bear a star; ? = inconclusive; nt = no result shown. Most compounds without a hit are left out; they make up all but 1.4% or so of the library.

SMILES | N-glyco inh | Vif imaging | CAL PDZ FP-1 | PvdQ acylase | CDK5 inh | CAL PDZ FP-2
CCOCCc1nnc(NC(=O)C2CC(=O)N(CCc3ccc(F)cc3)C2)s1 (stereo unspecified) | 2 | 19 | -1 | 1 | -1 | 59*
Cc1cc(C)c(N2C(=NC(=O)CCCC(=O)O)SC3CS(=O)(=O)CC32)c(C)c1 (stereo unspecified) | 1 | 16 | 0 | -12 | 0 | 41*
CCCC(=O)N1CCN(c2ccc(NC(=O)c3ccc([N+](=O)[O-])o3)cc2)CC1 | -20 | 30 | -1 | 26 | 1 | 0
COc1cc(-c2coc3c(C(=O)NC4CCCCC4)cccc23)ccc1O | 0 | -10 | nt | nt | nt | nt
Cc1cc(=O)c(C(=O)O)nn1-c1ccccc1C(F)(F)F | 0 | 10 | 0 | -12 | 4 | nt
CC(O)(c1ccccc1)c1nc(-c2cccc(C(F)(F)F)c2)cs1 (stereo unspecified) | 2 | nt | nt | nt | nt | nt
COc1cc(NS(=O)(=O)c2ccc(NC(=S)Nc3ccccc3)cc2)nc(OC)n1 | 2 | 7 | 111* | -15 | 0 | -7
CCOC(=O)C1=CN(CC)S(=O)(=O)NC1c1ccc2ccccc2c1 (stereo unspecified) | -1 | -2 | 0 | -7 | -2 | -1
Cc1ccc(C(C#N)c2ccc3c(C(F)(F)F)cc(C(F)(F)F)nc3n2)cc1 (stereo unspecified) | -11 | 4 | -2 | -11 | 3 | -3
CCN(CC)S(=O)(=O)c1ccc(NC(=S)NC(=O)CC(C)C)cc1 | -1 | -4 | -2 | -5 | -2 | 112*
CC(=O)NC(Cc1ccccc1)C(C)=O (stereo unspecified) | 1 | -3 | 33 | -16 | -2 | 100*
Cc1[nH]c2ccccc2c1N=Nc1ccccc1C(=O)O | 4 | 7 | 0 | 6 | -4 | nt
Cc1cc(C(=O)N/N=C/c2c3ccccc3cc3ccccc23)n[nH]1 | 45* | ? | -1 | -14 | 2 | -8
O=[N+]([O-])c1ccc(Sc2ccccc2Cl)nc1 | 6 | -1 | -1 | 65* | -1 | 1
CCOC(=O)c1c(NC(=O)CSc2nnc(CNc3ccc(F)cc3)o2)sc(C(C)=O)c1C | 1 | 3 | -1 | -3 | 3 | -2
CCOCc1cc(=O)[nH]c(SC)n1 | 4 | -1 | -1 | -11 | -2 | 70*
COc1ccccc1-c1cc(C(F)(F)F)nc(S(=O)(=O)CCCC(=O)NC(C)C)n1 | -7 | ? | -1 | 12 | -1 | -1
COCCNC(=O)C1CCCN(C(=O)c2cc(-c3ccccc3)cs2)CC1 (stereo unspecified) | 0 | -10 | nt | nt | nt | nt
O=C(N/N=C/c1ccoc1)c1ccccc1Br | 0 | -3 | 10 | -20 | 0 | 39*
COc1ccc(CN(C)C(=O)c2cccc(NC(=O)CC3SC(N4CCCCC4)=NC3=O)c2)c(OC)c1 (stereo unspecified) | -3 | -21 | 0 | -5 | -1 | nt
CCOc1ccccc1N1CC(C(=O)Nc2cc(S(C)(=O)=O)ccc2Cl)CC1=O (stereo unspecified) | 1 | nt | -1 | -12 | 0 | -3
CC1CC(C)CN(S(=O)(=O)CCNC(=O)c2ccc3c(c2)OCO3)C1 (stereo unspecified) | -1 | -1 | 1 | -15 | 0 | -1
O=C(NCc1cccnc1)NC1(C(F)(F)F)Oc2ccc(Cl)cc2O1 (stereo unspecified) | -9 | 137* | -1 | -1 | -3 | nt
CCN1C(=O)/C(=C/C=C2/Sc3ccccc3N2CCO)SC1=S | -4 | -6 | 0 | -8 | 1 | 3
COc1ccc(C2C(C#N)=C(N)Oc3cc(N)ccc32)cc1 (stereo unspecified) | 1 | -7 | 0 | 0 | 0 | -8
SMILES | N-glyco inh | Vif imaging | CAL PDZ FP-1 | PvdQ acylase | CDK5 inh | CAL PDZ FP-2
CCN(CC)CC(C)CNC(=O)CC(C(=O)N1CCc2ccccc21)n1ccnc1 (stereo unspecified) | -1 | 123* | 0 | -1 | -2 | nt
CCCc1cc(=O)oc2cc(OC(C)C(=O)NC3CC(C)(C)NC(C)(C)C3)ccc12 (stereo unspecified) | 2 | 7 | -1 | -12 | 0 | -2
COc1ccc(-c2cc(C(=O)NC(C)C)no2)cc1 | -8 | -7 | 0 | 2 | 0 | nt
COc1ccc2c(c1)[C@H]1[C@H](CO2)[C@H](c2ccccc2)[C@]2(C)C(=O)Nc3ccc(F)cc3C(=O)N12 | 51* | -2 | -1 | -26 | 0 | -2
Cc1ccccc1-n1nc2c(c1NC(=O)c1cc3ccccc3oc1=O)CS(=O)C2 (stereo unspecified) | -1 | -2 | nt | -17 | 0 | 97*
Cc1ccc([C@H]2C(C(=O)O)=CC[C@@H](c3ccc(C)cc3)N2S(=O)(=O)c2ccc(C)cc2)cc1 | -2 | 3 | -2 | -3 | 8 | -6
CCCCNC(=S)N/N=C/C1=CCC2CC1C2(C)C (stereo unspecified) | -9 | -31 | 0 | -11 | 0 | -5
COc1ccccc1NC(=S)N(Cc1ccc(C(=O)O)cc1)Cc1ccc(OC)c(OC)c1 | 2 | 11 | 0 | -12 | -3 | 50*
Cc1cc(Nc2ccccc2C(=O)O)n2ncnc2n1 | 1 | -5 | nt | nt | nt | nt
c1ccc(-c2cc(-c3ccc(N4CCOCC4)cc3)nc3ccccc23)cc1 | 5 | -15 | -1 | -10 | nt | 37*
CCOC(=O)c1ccc(N2Cc3ccccc3C2=NC(=O)c2cccc([N+](=O)[O-])c2)cc1 | -5 | -15 | -3 | 45* | 0 | -1
CCOC(=O)c1sc(CS(=O)(=O)c2ccc(Cl)cc2)nc1C | -1 | 2 | -2 | -4 | 0 | -6
CCOC(=O)Nc1c(C)n(C)n(-c2ccccc2)c1=O | 1 | -2 | -2 | -8 | 0 | nt
O=S(=O)(c1ccccc1)N1CCN(Cc2ccccc2)CC1 | 1 | -1 | -1 | -2 | 1 | 1
CCCCOC(=O)/C(=C/C=C/c1ccccc1)NC(=O)c1ccccc1 | -1 | -5 | -1 | -8 | -2 | 3
CSc1ccccc1C(=O)NCCCn1ccnc1 | -1 | -2 | 17 | -18 | 0 | 61*
COc1ccc(Cc2nnc(NC(=O)c3cccc(C)c3)s2)cc1 | 2 | -1 | nt | -5 | 1 | -4
COc1ccccc1CNc1ccc2nnc(CCNC(=O)c3ccccc3)n2n1 | 1 | 0 | -2 | -11 | 1 | 54*
Cc1nn(-c2ccccc2)c2c1C(c1ccc(F)cc1F)C(C#N)=C(N)O2 (stereo unspecified) | -1 | 2 | -2 | -10 | -1 | 30*
CC12CCC(=O)C=C1CCC1C2C(O)CC2(C)C1CCC2(O)C(=O)CO (stereo unspecified) | 4 | 50* | -1 | 3 | 2 | -3
Nc1nonc1-n1nnc(C(=O)N/N=C/c2ccc(O)cc2)c1COc1ccc(F)cc1 | 2 | -9 | 0 | -6 | 2 | -4
O=C1C2CCCN2C(=O)N1CCCCN1CCN(c2ccc(F)cc2)CC1 (stereo unspecified) | 1 | 14 | -1 | -4 | 1 | -2
CC(C)C(NC(=O)c1ccccc1Br)c1ccccc1 (stereo unspecified) | 1 | -3 | -2 | 6 | 1 | -4
COc1cc(-c2nc3cnccn3c2Nc2ccccc2)ccc1O | 16 | 17 | 1 | -6 | 0 | nt

Screening data as filed in PubChem BioAssay.
